KDM4C inh – KDM4C (human) demethylase inhibition; Q9H3R0; GST-KDM4C 2-372, H3K9me3 peptide, LANCE TR-FRET; inhibition, % at 12.5 µM; 0.15% of 96,000 active; AID 720574;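 active means mean replicate inhibition above about 25%, with at least 55% of replicates also reaching it, limit read from the data, passing the limit was not always enough; inconclusive means only one of those two conditions met; inactive means neither condition met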
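Compound: one test concentration per compound; Material: GST-GASC-1 enzyme fragment 2-372; Amount: GASC-1 enzyme at 10 nM final in reaction; Also added: H3K9me3 peptide substrate, Fe(II), 2-oxoglutarate; Technique: LANCE TR-FRET; Times: 30 min demethylation and 1 h detection at room temperature.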
IDH1 R132H inh – blocks human IDH1 R132H reductase activity | O75874 | diaphorase/resazurin fluorescence, 60 min | inhibition, % at 10 µM | 0.18% of 70,000 active; in the data active means inhibition above about 34%; inconclusive means no clear call, values can overlap the other calls; inactive means below about 11%;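 further: 0% = DMSO and 100% = no enzyme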
Target sequence (O75874 whole entry R132H): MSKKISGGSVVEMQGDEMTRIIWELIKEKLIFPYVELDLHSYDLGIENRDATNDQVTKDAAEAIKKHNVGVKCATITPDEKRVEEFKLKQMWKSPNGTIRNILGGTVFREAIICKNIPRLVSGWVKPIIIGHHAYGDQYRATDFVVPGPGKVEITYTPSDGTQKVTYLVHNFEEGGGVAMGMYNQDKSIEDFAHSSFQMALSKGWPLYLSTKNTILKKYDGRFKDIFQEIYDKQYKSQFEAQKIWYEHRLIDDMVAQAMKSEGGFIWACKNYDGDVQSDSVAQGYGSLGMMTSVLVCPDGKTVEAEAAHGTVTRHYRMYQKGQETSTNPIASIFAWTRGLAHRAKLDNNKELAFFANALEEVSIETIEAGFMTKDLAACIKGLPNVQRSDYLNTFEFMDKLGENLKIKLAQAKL
T cruzi growth-1 – blocks T. cruzi growth in NIH3T3 culture; T. cruzi beta-gal in NIH3T3, GalScreen luminescence, 90 h; inhibition, % at 8.34 µM; 5.9% of 77,000 active; AID 624255;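 active means mean inhibition above about 93%, with at least 55% of replicates each passing it, limit read from the data, passing the limit was not always enough; inconclusive means only one of those two conditions holds; inactive means neither condition holds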
Pf Dd2 inh – blocks growth of Plasmodium falciparum Dd2 parasites. activity change, % at 10 µM. 2.3% of 94,000 active. AID 1159554. P. falciparum Dd2 growth, SYBR Green, 72 h; hits give low values; in the data active means activity change below about -80%; inconclusive means no clear call, values can overlap the other calls
T cruzi growth-2 – blocks T. cruzi growth in NIH3T3 host cells; shares compounds with T cruzi growth-1; T. cruzi beta-gal in NIH3T3, GalScreen luminescence, 90 h; inhibition, % at 8.35 µM; 72% of 5,600 active; AID 651739;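 active means mean replicate inhibition above about 95% and at least 55% of replicates individually reaching it, limit read from the data; inconclusive means only one of the two criteria is met; inactive means neither criterion is met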
T cruzi growth-3 – inhibitors of T. cruzi proliferation; shares compounds with T cruzi growth-1; T. cruzi beta-gal in NIH3T3, GalScreen luminescence, 90 h; inhibition, % at 2.09 µM; 21% of 5,600 active;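 active means mean inhibition above about 95%, with at least 55% of replicates also reaching it, limit read from the data; inconclusive means meets just one of the two conditions; inactive means meets neither condition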;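 further: plate controls were neutral control median for no effect and positive control median for full effect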
3T3 cytotox – cytotoxicity in mouse NIH/3T3 fibroblasts. shares compounds with T cruzi growth-1. NIH/3T3 viability, CellTiter-Glo ATP luminescence, 90 h. cytotoxicity (signal decrease), % at 8.35 µM. 14% of 5,600 active. AID 651742;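 active means mean signal decrease across replicates above about 35% based on untreated-well scatter, with enough replicates individually passing, limit read from the data; inconclusive means no rule stated though some were filed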;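 further: 0% = median of neutral control wells and 100% = median of positive control wells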
3T3 cytotox 2 – cytotoxicity in mouse NIH/3T3 fibroblasts. shares compounds with T cruzi growth-1. NIH/3T3 viability, CellTiter-Glo ATP luminescence, 90 h. inhibition, % at 24.9 µM. 56% of 5,600 active. AID 651744;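 active means mean loss of cell viability signal at or above a set limit, and enough replicates individually reaching it; inconclusive means meets only the mean limit or only the replicate share; inactive means meets neither condition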;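 further: 0% = median of neutral control wells and 100% = median of positive control wells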
The depositor's hits bear a star; ? = inconclusive; · = not tested or not shown. Hits are enriched below; roughly 5.9% of the tested compounds scored in any of these assays.

SMILES	KDM4C inh	IDH1 R132H inh	T cruzi growth-1	Pf Dd2 inh	T cruzi growth-2	T cruzi growth-3	3T3 cytotox	3T3 cytotox 2
COc1ccc(C#Cc2ccc3c(c2)[C@H]2[C@H](CCN2C(=O)C2CCC2)[C@H](CO)N3)cc1	-5	·	·	?	·	·	·	·
Cc1cc(C(F)(F)F)nc(SCC(=O)Nc2cccc(Cl)c2Cl)n1	·	0	·	·	·	·	·	·
N#C[C@@H]1[C@@H](c2ccc(-c3cncnc3)cc2)[C@H](CO)N1C(=O)C1CCC1	-2	·	103*	6	77	41	3	2
COc1ccc2c3c(n(C)c2c1)[C@@H](CO)NCC31CN(Cc2ccccc2Cl)C1	2	·	·	-23	·	·	·	·
O=C(NC[C@H]1N[C@@H](CO)[C@H]1c1ccc(-c2ccccc2)cc1)c1ccccc1F	-3	·	76	-32	·	·	·	·
Cc1cccc(-c2ccc([C@H]3[C@H](CO)N4CCCCN(C(=O)NC(C)C)C[C@@H]34)cc2)c1	-2	·	106*	21	107*	64	3	96*
O=C(Nc1cc(F)ccc1F)N1CCCCN2[C@H](CO)[C@H](c3ccc(-c4ccncc4)cc3)[C@H]2C1	-1	·	101*	-19	111*	80	7	19
O=C(C[C@H]1C[C@H]2c3cc(NS(=O)(=O)c4ccc(F)cc4)ccc3O[C@H]2[C@@H](CO)O1)NCc1ccc(Oc2ccccc2)cc1	-3	1	119*	-52	101*	77	20	20
CC(C)NC(=O)N1CCCCN2[C@H](CO)[C@H](c3ccc(C#Cc4ccccc4)cc3)[C@H]2C1	-1	·	107*	-10	106*	105*	41*	107*
O=C(N/N=C/c1ccc(Br)cc1)c1ccccn1	·	0	·	·	·	·	·	·
CO[C@@H]1CN(C)C(=O)c2ccc(NC(=O)C3CC3)cc2OC[C@H](C)N(C(=O)c2cccnc2)C[C@H]1C	2	0	42	34	·	·	·	·
CC(C)NC(=O)N1[C@H](C#N)[C@@H](c2ccc(C#CC3CCCCC3)cc2)[C@@H]1CO	1	·	96*	-73	96*	113*	-2	105*
Cn1cnc(S(=O)(=O)N2CC[C@@H]3[C@H](CO)Nc4ccc(-c5ccccc5)cc4[C@@H]32)c1	-1	·	101*	-30	102*	48	10	-1
CC(C)NC(=O)N1CCCCN2[C@@H](CO)[C@@H](c3ccc(C#CC4CC4)cc3)[C@@H]2C1	2	·	107*	10	111*	65	10	49*
C[C@@H]1CN([C@@H](C)CO)C(=O)c2cc(NC(=O)Nc3cccc4ccccc34)ccc2O[C@@H](C)CCCCO[C@H]1CN(C)C	-1	-14	99*	33	40	-48	-1	-15
Cc1cccc(-c2ccc([C@H]3[C@H](CO)N4CCCCN(Cc5ccncc5)C[C@@H]34)cc2)c1	3	·	?	-19	101*	47	23	105*
Cc1noc(C)c1NC(=O)N[C@H]1CC[C@@H](CC(=O)NCCCN(C)C)O[C@@H]1CO	1	0	?	-4	32	-54	15	-11
C[C@@H]1CN([C@H](C)CO)C(=O)c2cc(NC(=O)Cc3ccccc3)ccc2O[C@H]1CN(C)Cc1ccc(-c2ccccc2)cc1	2	3	91	-6	·	·	·	·
C[C@@H]1CCCCO[C@@H](CN(C)C(=O)Nc2ccc(C(F)(F)F)cc2)[C@@H](C)CN([C@H](C)CO)C(=O)c2cc(NC(=O)Nc3ccc(C(F)(F)F)cc3)ccc2O1	1	·	116*	0	108*	93	28	?
OC[C@H]1Nc2ccc(C#Cc3ccccc3)cc2[C@@H]2[C@H]1CCN2Cc1nccs1	0	·	98*	-47	97*	101*	-3	104*
CN1c2ccc(-c3cccc(C#N)c3)cc2[C@@H]2[C@@H](CCN2S(=O)(=O)c2ccccc2F)[C@@H]1CO	-1	·	92*	-33	108*	70	?	6
C/C=C/c1ccc([C@H]2[C@@H](CO)N3CCCCN(S(=O)(=O)c4ccc(OC)cc4)C[C@@H]23)cc1	0	·	95*	-15	111*	69	0	55*
C[C@H]1CN([C@@H](C)CO)S(=O)(=O)c2ccc(C#CCN(C)C)cc2O[C@@H]1CN(C)Cc1ccccc1F	-1	0	110*	-76	107*	91	5	105*
COc1ccc(NC(=O)Nc2ccc3c(c2)[C@@H]2C[C@@H](CC(=O)NCCc4ccccc4)O[C@H](CO)[C@@H]2O3)cc1	-9	0	133*	-11	105*	64	-17	-5
C[C@@H]1CN([C@H](C)CO)S(=O)(=O)c2ccc(/C=C/c3ccccc3)cc2O[C@H]1CN(C)C(=O)Nc1ccc(F)cc1	2	1	126*	-82*	109*	95	45*	89*
C[C@@H]1CN([C@@H](C)CO)C(=O)c2cc(NC(=O)Cc3ccccc3)ccc2O[C@@H](C)CCCCO[C@H]1CN(C)C(=O)Nc1ccccc1	-1	-1	·	-18	·	·	·	·
COc1ccc(NC(=O)N(C)C[C@@H]2OCCCC[C@@H](C)Oc3ccc(NC(=O)Nc4ccc(C(F)(F)F)cc4)cc3C(=O)N([C@H](C)CO)C[C@@H]2C)cc1	0	0	65	41	·	·	·	·
Cc1ccccc1OCCn1c(C(O)c2ccccc2)nc2ccccc21 (stereo unspecified)	·	0	·	·	·	·	·	·
O=C(COc1ccc(Cl)cc1)Nc1ccc2oc(-c3cccc(F)c3)nc2c1	·	0	·	·	·	·	·	·

Assay outcomes (PubChem)
